Results as given in ChEMBL document CHEMBL4014308, “Amphiphilic Tobramycin-Lysine Conjugates Sensitize Multidrug Resistant Gram-Negative Bacteria to Rifampicin and Minocycline” (J Med Chem, 2017).
In brackets after ≈: the same amount, converted by molar mass.

Tests used:
Format in all cases: functional
Pseudomonas aeruginosa [1] = assay: Antibacterial activity against Pseudomonas aeruginosa PAO1 after 18 hrs by microtiter dilution assay; settings: PAO1, 18 h
Method in brief: (§1)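 Broth microdilution following CLSI guidelines. An overnight culture was adjusted to 0.5 McFarland in saline, then diluted 1:50 in Mueller-Hinton broth. This inoculum was added in equal volume to 2-fold serial dilutions of agent in MHB and incubated 18 h at 37 °C. MIC was the lowest concentration with no visible growth.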

Pseudomonas aeruginosa [2] = assay: Antibacterial activity against multidrug/extremely drug-resistant/colistin-susceptible Pseudomonas aeruginosa isolate P259-96918 after 18 hrs by microtiter dilution assay; settings: isolate P259-96918, 18 h; method in brief: as §1
Pseudomonas aeruginosa [3] = assay: Antibacterial activity against multidrug/extremely drug-resistant/colistin-resistant Pseudomonas aeruginosa isolate 91433 after 18 hrs by microtiter dilution assay; settings: isolate 91433, 18 h; method in brief: as §1
Pseudomonas aeruginosa [4] = assay: Antibacterial activity against multidrug/extremely drug-resistant/colistin-susceptible Pseudomonas aeruginosa isolate P262-101856 after 18 hrs by microtiter dilution assay; settings: isolate P262-101856, 18 h; method in brief: as §1
Pseudomonas aeruginosa [5] = assay: Antibacterial activity against multidrug/extremely drug-resistant/colistin-susceptible Pseudomonas aeruginosa isolate 100036 after 18 hrs by microtiter dilution assay; settings: isolate 100036, 18 h; method in brief: as §1
Pseudomonas aeruginosa [6] = assay: Antibacterial activity against multidrug/extremely drug-resistant/colistin-susceptible Pseudomonas aeruginosa isolate 101885 after 18 hrs by microtiter dilution assay; settings: isolate 101885, 18 h; method in brief: as §1
Pseudomonas aeruginosa [7] = assay: Antibacterial activity against multidrug/extremely drug-resistant/colistin-susceptible Pseudomonas aeruginosa isolate P264-104354 after 18 hrs by microtiter dilution assay; settings: isolate P264-104354, 18 h; method in brief: as §1
Pseudomonas aeruginosa [8] = assay: Antibacterial activity against multidrug/extremely drug-resistant/colistin-resistant Pseudomonas aeruginosa isolate 101243 after 18 hrs by microtiter dilution assay; settings: isolate 101243, 18 h; method in brief: as §1
[9] = test system: Staphylococcus epidermidis; assay: Antibacterial activity against methicillin-resistant Staphylococcus epidermidis isolate CAN-ICU 61589 after 18 hrs by microtiter dilution assay; settings: isolate CAN-ICU 61589, 18 h; method in brief: as §1
Escherichia coli = assay: Antibacterial activity against amikacin-resistant Escherichia coli isolate CAN-ICU 63074 after 18 hrs by microtiter dilution assay; settings: isolate CAN-ICU 63074, 18 h; method in brief: as §1

Row | Structure (SMILES) | MIC (Pseudomonas aeruginosa [1]) | MIC (Pseudomonas aeruginosa [2]) | MIC (Pseudomonas aeruginosa [3]) | MIC (Pseudomonas aeruginosa [4]) | MIC (Pseudomonas aeruginosa [5]) | MIC (Pseudomonas aeruginosa [6]) | MIC (Pseudomonas aeruginosa [7]) | MIC (Pseudomonas aeruginosa [8]) | MIC [9] | MIC (Escherichia coli)
1 | NC[C@H]1O[C@H](O[C@H]2[C@H](O)[C@@H](O[C@H]3O[C@H](CO)[C@@H](O)[C@H](N)[C@H]3O)[C@H](N)C[C@@H]2N)[C@H](O)[C@@H](O)[C@@H]1O [KANAMYCIN] | 64 µg/mL (≈ 132 µM) | – | – | – | – | – | – | – | – | –
2 | COc1c(N2C[C@@H]3CCCN[C@@H]3C2)c(F)cc2c(=O)c(C(=O)O)cn(C3CC3)c12 [MOXIFLOXACIN] | 1 µg/mL (≈ 2.49 µM) | 512 µg/mL (≈ 1280 µM) | 8 µg/mL (≈ 19.9 µM) | 128 µg/mL (≈ 319 µM) | 128 µg/mL (≈ 319 µM) | 64 µg/mL (≈ 159 µM) | 128 µg/mL (≈ 319 µM) | 4 µg/mL (≈ 9.96 µM) | – | –
3 | CC(C)(O/N=C(\C(=O)N[C@@H]1C(=O)N2C(C(=O)[O-])=C(C[n+]3ccccc3)CS[C@H]12)c1csc(N)n1)C(=O)O [CEFTAZIDIME] | 2 µg/mL (≈ 3.66 µM) | 512 µg/mL (≈ 937 µM) | 256 µg/mL (≈ 468 µM) | 16 µg/mL (≈ 29.3 µM) | 8 µg/mL (≈ 14.6 µM) | 8 µg/mL (≈ 14.6 µM) | 64 µg/mL (≈ 117 µM) | 64 µg/mL (≈ 117 µM) | > 32 µg/mL | –
4 | COc1cc(Cc2cnc(N)nc2N)cc(OC)c1OC [TRIMETHOPRIM] | 256 µg/mL (≈ 882 µM) | 512 µg/mL (≈ 1760 µM) | 512 µg/mL (≈ 1760 µM) | > 1020 µg/mL | 256 µg/mL (≈ 882 µM) | > 512 µg/mL | 256 µg/mL (≈ 882 µM) | 1020 µg/mL (≈ 3530 µM) | – | –
5 | O=C(O)c1cn(C2CC2)c2cc(N3CCNCC3)c(F)cc2c1=O [CIPROFLOXACIN] | – | 128 µg/mL (≈ 386 µM) | – | 32 µg/mL (≈ 96.6 µM) | 64 µg/mL (≈ 193 µM) | 32 µg/mL (≈ 96.6 µM) | 32 µg/mL (≈ 96.6 µM) | – | – | –
6 | C[C@@H](O)[C@H]1C(=O)N2C(C(=O)O)=C(S[C@@H]3CN[C@H](C(=O)N(C)C)C3)[C@H](C)[C@H]12 [MEROPENEM] | 0.5 µg/mL (≈ 1.3 µM) | – | – | – | – | – | – | – | – | –
7 | CN[C@H](CC(C)C)C(=O)N[C@H]1C(=O)N[C@@H](CC(N)=O)C(=O)N[C@H]2C(=O)N[C@H]3C(=O)N[C@H](C(=O)N[C@H](C(=O)O)c4cc(O)cc(O)c4-c4cc3ccc4O)[C@H](O)c3ccc(c(Cl)c3)Oc3cc2cc(c3O[C@@H]2O[C@H](CO)[C@@H](O)[C@H](O)[C@H]2O[C@H]2C[C@](C)(N)[C@H](O)[C@H](C)O2)Oc2ccc(cc2Cl)[C@H]1O [VANCOMYCIN] | > 1020 µg/mL | – | – | – | – | – | – | – | – | –
8 | NCC[C@H](O)C(=O)N[C@@H]1C[C@H](N)[C@@H](O[C@H]2O[C@H](CN)[C@@H](O)[C@H](O)[C@H]2O)[C@H](O)[C@H]1O[C@H]1O[C@H](CO)[C@@H](O)[C@H](N)[C@H]1O [AMIKACIN] | 1 µg/mL (≈ 1.71 µM) | – | – | – | – | – | – | – | – | 32 µg/mL (≈ 54.6 µM)
